# Experiments:
# [1] = target: cap-dependent (eIF4AI/II-dependent) translation; test: In vitro translation assay in rabbit reticulocyte lysate, cap-dependent cistron; assay type: biochemical; conditions: for fold loss of activity in in vitro translation assay: versus DMDAPatA (2)
# In short: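 Bicistronic reporter mRNA (cap-dependent firefly cistron; HCV IRES-driven Renilla cistron) was SP6-transcribed from linearized plasmid and purified. 200 ng RNA was translated in 20 μl rabbit reticulocyte lysate reactions with 70 mM KCl, 2 mM DTT and RNasin. Compound in DMSO was added at 5% (v/v) final. Reactions ran 1.5 h at 30 °C, then dual-luciferase read-out. Duplicates; 4 independent assays; IC50 by curve fitting, averaged.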
# [2] = system: SK-MEL2 melanoma cells; test: MTT cell proliferation assay, second-generation analogs, SK-MEL2; assay type: cell-based; conditions: versus DMDAPatA (2)
# In short: (§1)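 HeLa and SK-MEL2 cells were grown in DMEM, Jurkat T cells in RPMI 1640, each with 10% FBS and pen-strep at 37 °C, 5% CO2. Adherent lines were seeded at 2000 cells/well and allowed to recover overnight; Jurkat were seeded at 5000 cells/well with no recovery. Compound was given in 0.1% DMSO final for 72 h, then MTT read-out.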
# [3] = system: Jurkat T cells; test: MTT cell proliferation assay, second-generation analogs, Jurkat T; assay type: cell-based, human; conditions: versus DMDAPatA (2)
# In short: as §1
# [4] = system: HeLa, Jurkat T cells, and SK-MEL2; test: MTT cell proliferation assays, statements pooled over all three cell lines; assay type: cell-based; conditions: for cell proliferation inhibition activity, in words: all cell lines tested
# [5] = system: HeLa; test: MTT cell proliferation assay, second-generation analogs, HeLa; assay type: cell-based, human; conditions: versus DMDAPatA (2)
# In short: as §1
# [6] = system: SK-MEL2; test: Proliferation assay on SK-MEL2 cultured with reduced serum, 5% FBS; assay type: cell-based; conditions: 5% FBS versus 10% FBS
# [7] = system: immortalized mouse embryonic fibroblasts (MEFs); assay type: cell-based; conditions: for IC50: Mus musculus, Fibroblast, read-out: estimated IC50, MEFs; for fold loss in activity in MEFs compared with cancer cell lines: estimated
# [8] = system: HeLa, RKO, HaCaT, Jurkat T, BAEC; test: Cell proliferation assays, first generation, statements pooled over cell lines; assay type: cell-based; conditions: for anti-proliferative IC50 values, in words: first generation protocol, cell lines tested
# [9] = system: IL-2 reporter gene; conditions: Jurkat T cells; data previously reported; ref Romo et al.[29]; cited from earlier work
# [10] = system: DNA polymerases α and β; conditions: read-out: IC50, DNA polymerases α and β; direct in vitro inhibition; cited from earlier work
# [11] = system: cancer cell lines; conditions: cell culture, variety of cancer cell lines; cited from earlier work
# [12] = system: xenograft mouse models, melanoma models; conditions: several xenograft mouse models; cited from earlier work
smiles,measurement,setting,value
CC(/C=C/C=C/CO)=C\[C@@H]1Cc2nc(cs2)CCCCC(=O)O[C@@H](C)C/C(C)=C/C=C\C(=O)O1 [Compound 9e],IC50 (nM) cap-dependent translation inhibition,"[1]; rabbit reticulocyte lysate, 30 °C, 1.5 h, ± 1 standard deviation, N.E. = no effect up to concentration (nM) in parentheses",a degree of activity at high concentration
C/C(Br)=C\[C@@H]1Cc2nc(cs2)CCCCC(=O)O[C@@H](C)C/C(C)=C/C=C\C(=O)O1 [Compound 5],fold loss of activity in SK-MEL2 cells,[2],≥ 700 fold
same,fold loss of activity in Jurkat T cells,[3],≥ 700 fold
C/C(Br)=C\[C@@H]1Cc2nc(cs2)CCCCC(=O)O[C@@H](C)C/C(C)=C/C=C/C(=O)O1 [Compound 6],"cell proliferation inhibition activity, in words",[4],inactive
CC(/C=C/C(C)=C/[C@@H]1Cc2nc(cs2)CCCCC(=O)O[C@@H](C)C/C(C)=C/C=C\C(=O)O1)=C\CN1CCOCC1 [Compound 9b],fold loss of activity in HeLa cells,[5],greater than 400 fold
same,fold loss of activity in SK-MEL2 cells,[2],approximately 25 fold
same,fold loss of activity in Jurkat T cells,[3],at least 700 fold
same,fold loss of activity in in vitro translation assay,[1],roughly 3 fold
same,fold increase of activity under 5% FBS,[6],roughly 2 fold
same,IC50,[7],> 2 µM
same,fold loss in activity in MEFs compared with cancer cell lines,[7],roughly 5 fold
CC(/C=C/CCCO)=C\[C@@H]1Cc2nc(cs2)CCCCC(=O)O[C@@H](C)C/C(C)=C/C#CC(=O)O1 [Compound 10g],"cell proliferation inhibition activity, in words",[4],did not demonstrate any significant cell proliferation inhibition activity
"CC(/C=C/C(C)=C/[C@@H]1Cc2nc(cs2)CCCCC(=O)O[C@@H](C)C/C(C)=C/C=C\C(=O)O1)=C\CN(C)C [Compound 2, C5-des-methyl, C3-des-amino pateamine A]",fold lower activity than PatA in cell proliferation assays,[8]; DMDAPatA versus PatA,roughly 10 fold
same,"anti-proliferative IC50 values, in words",[8],single-digit nanomolar
same,fold reduced anti-proliferative activity under 5% FBS,[6],roughly 2 fold
same,IC50,[7],> 0.05 µM
same,fold loss in activity in MEFs compared with cancer cell lines,[7],roughly 5 fold
same,IC50 (nM) IL-2 reporter gene assay,[9],sub-nanomolar
same,IC50,[10],3 to 19 µM
same,"anti-proliferative IC50 values in cancer cell lines, in words",[11],approximately single-digit nanomolar
same,anticancer activity in xenograft mouse models,[12],potent anticancer activity in several xenograft mouse models with especially significant regressions in melanoma models
CC(/C=C/C(C)=C/[C@@H]1Cc2nc(cs2)CCCCC(=O)O[C@@H](C)C/C(C)=C/C=C\C(=O)O1)=C\CN1CCCC1 [Compound 9c],fold loss of activity in all cell lines,"[4]; versus DMDAPatA (2), HeLa, SK-MEL2, Jurkat T",~2 fold
same,fold loss of activity in in vitro translation assay,[1],2 fold
same,IC50,[7],> 0.1 µM
COCCC/C=C/C(C)=C/[C@@H]1Cc2nc(cs2)CCCCC(=O)O[C@@H](C)C/C(C)=C/C#CC(=O)O1 [Compound 10f],"cell proliferation inhibition activity, in words",[4],did not demonstrate any significant cell proliferation inhibition activity
CC(/C=C/C(C)=C/[C@@H]1Cc2nc(cs2)CCCCC(=O)O[C@@H](C)C/C(C)=C/C#CC(=O)O1)=C\CN(C)C [Compound 10a],"cell proliferation inhibition activity, in words",[4],no effect was observed
"CC(/C=C/C(C)=C/[C@@H]1Cc2nc(cs2)[C@@H](C)C[C@@H](N)CC(=O)O[C@@H](C)C/C(C)=C/C=C\C(=O)O1)=C\CN(C)C [PatA (1), pateamine A, reference compound]","anti-proliferative IC50 values, in words",[8],sub-nanomolar
same,"anti-proliferative IC50 values in cancer cell lines, in words",[11],sub-nanomolar range
